Reference: ChEMBL document CHEMBL3596093, “Synthesis and antimicrobial evaluation of 5-aryl-1,2,4-triazole-3-thione derivatives containing a rhodanine moiety” (2015)
Converted amounts (≈) assume the structure as drawn.

Experiments:
Staphylococcus aureus [1] = assay: Antibacterial activity against Staphylococcus aureus RN4220 after 24 hrs by two-fold serial dilution method; type: functional; conditions: RN4220, 24 h
Summary of the method: (§1)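 Broth microdilution MIC. Bacteria grown to mid-log phase in Mueller-Hinton broth, diluted 1000-fold, about 10^5 CFU/mL. Compounds from DMSO stocks, two-fold serial dilution from a final 64 µg/mL. Incubation at 37 °C for 24 h. Growth read as absorbance at 630 nm on a microplate reader. Run in triplicate.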

Salmonella typhimurium = assay: Antibacterial activity against Salmonella typhimurium 2421 after 24 hrs by two-fold serial dilution method; type: functional, Salmonella enterica subsp. enterica serovar Typhimurium; conditions: Salmonella enterica, 2421, 24 h
Summary of the method: (§2)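 Strains grown to mid-log phase in Mueller-Hinton broth, then diluted 1000-fold in the same broth to about 10^5 CFU/mL. Compounds were made up as DMSO stocks and two-fold serially diluted from a final top concentration of 64 µg/mL. Incubation was 37 °C for 24 h. Growth was read as absorbance at 630 nm on a microplate reader. MIC assays were run in triplicate.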

Staphylococcus aureus [2] = assay: Antibacterial activity against methicillin-resistant Staphylococcus aureus CCARM 3506 after 24 hrs by two-fold serial dilution method; type: functional; conditions: CCARM 3506, 24 h; summary of the method: as §1
Candida albicans = assay: Antifungal activity against Candida albicans 7535 after 24 hrs by two-fold serial dilution method; type: functional; conditions: Candida albicans, 7535, 24 h
Staphylococcus aureus [3] = assay: Antibacterial activity against quinolone-resistant Staphylococcus aureus CCARM 3505 after 24 hrs by two-fold serial dilution method; type: functional; conditions: CCARM 3505, 24 h; summary of the method: as §1
Staphylococcus aureus [4] = assay: Antibacterial activity against methicillin-resistant Staphylococcus aureus CCARM 3167 after 24 hrs by two-fold serial dilution method; type: functional; conditions: CCARM 3167, 24 h; summary of the method: as §1
Pseudomonas aeruginosa [5] = assay: Antibacterial activity against Pseudomonas aeruginosa 2742 after 24 hrs by two-fold serial dilution method; type: functional; conditions: Pseudomonas aeruginosa, 2742, 24 h; summary of the method: as §2
Staphylococcus aureus [6] = assay: Antibacterial activity against Staphylococcus aureus KCTC 209 after 24 hrs by two-fold serial dilution method; type: functional; conditions: KCTC 209, 24 h; summary of the method: as §2
Staphylococcus aureus [7] = assay: Antibacterial activity against Staphylococcus aureus KCTC 503 after 24 hrs by two-fold serial dilution method; type: functional; conditions: KCTC 503, 24 h; summary of the method: as §2
Streptococcus mutans = assay: Antibacterial activity against Streptococcus mutans 3065 after 24 hrs by two-fold serial dilution method; type: functional; conditions: Streptococcus mutans, 3065, 24 h; summary of the method: as §2
Pseudomonas aeruginosa [8] = assay: Antibacterial activity against Pseudomonas aeruginosa 2004 after 24 hrs by two-fold serial dilution method; type: functional; conditions: Pseudomonas aeruginosa, 2004, 24 h; summary of the method: as §2
Escherichia coli [9] = assay: Antibacterial activity against Escherichia coli KCTC 1924 after 24 hrs by two-fold serial dilution method; type: functional; conditions: KCTC 1924, 24 h; summary of the method: as §2
Escherichia coli [10] = assay: Antibacterial activity against Escherichia coli CCARM 1356 after 24 hrs by two-fold serial dilution method; type: functional; conditions: CCARM 1356, 24 h; summary of the method: as §2
Staphylococcus aureus [11] = assay: Antibacterial activity against quinolone-resistant Staphylococcus aureus CCARM 3519 after 24 hrs by two-fold serial dilution method; type: functional; conditions: CCARM 3519, 24 h; summary of the method: as §1
Staphylococcus aureus [12] = assay: Bactericidal activity against quinolone-resistant Staphylococcus aureus CCARM 3519 after 24 hrs by agar plate method; type: functional; conditions: CCARM 3519, 24 h
Summary of the method: (§3)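 5 µL from each well without visible growth plated on fresh Mueller-Hinton agar, then 37 °C for a further 24 h. MBC is the lowest concentration giving no visible colonies. Run in triplicate.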

Escherichia coli [13] = assay: Bactericidal activity against Escherichia coli KCTC 1924 after 24 hrs by agar plate method; type: functional; conditions: KCTC 1924, 24 h
Summary of the method: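 Samples of 5 µL from MIC wells with no visible growth were plated onto fresh Mueller-Hinton agar and incubated a further 24 h at 37 °C. MBC is the lowest concentration giving no visible colony growth on the agar. Assays were run in triplicate.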

Staphylococcus aureus [14] = assay: Bactericidal activity against Staphylococcus aureus KCTC 503 after 24 hrs by agar plate method; type: functional; conditions: KCTC 503, 24 h; summary of the method: as §3
Staphylococcus aureus [15] = assay: Bactericidal activity against methicillin-resistant Staphylococcus aureus CCARM 3167 after 24 hrs by agar plate method; type: functional; conditions: CCARM 3167, 24 h; summary of the method: as §3
Staphylococcus aureus [16] = assay: Bactericidal activity against quinolone-resistant Staphylococcus aureus CCARM 3505 after 24 hrs by agar plate method; type: functional; conditions: CCARM 3505, 24 h; summary of the method: as §3

Compound | MIC (Staphylococcus aureus [1]) | MIC (Salmonella typhimurium) | MIC (Staphylococcus aureus [2]) | MIC (Candida albicans) | MIC (Staphylococcus aureus [3]) | MIC (Staphylococcus aureus [4]) | MIC (Pseudomonas aeruginosa [5]) | MIC (Staphylococcus aureus [6]) | MIC (Staphylococcus aureus [7]) | MIC (Streptococcus mutans) | MIC (Pseudomonas aeruginosa [8]) | MIC (Escherichia coli [9]) | MIC (Escherichia coli [10]) | MIC (Staphylococcus aureus [11]) | MBC (Staphylococcus aureus [12]) | MBC (Escherichia coli [13]) | MBC (Staphylococcus aureus [14]) | MBC (Staphylococcus aureus [15]) | MBC (Staphylococcus aureus [16])
O=C(O)CN1C(=O)/C(=C/c2ccc(/C=N/n3c(-c4cccc(Cl)c4)n[nH]c3=S)cc2)SC1=S | > 64 µg/mL | > 128 µg/mL | > 64 µg/mL | > 64 µg/mL | > 64 µg/mL | > 64 µg/mL | > 128 µg/mL | > 64 µg/mL | > 64 µg/mL | > 64 µg/mL | > 128 µg/mL | > 128 µg/mL | > 128 µg/mL | > 64 µg/mL |  |  |  |  | 
O=C(O)CN1C(=O)/C(=C/c2ccc(/C=N/n3c(-c4ccccc4)n[nH]c3=S)cc2)SC1=S | > 64 µg/mL | > 128 µg/mL | > 64 µg/mL | > 64 µg/mL | > 64 µg/mL | > 64 µg/mL | > 128 µg/mL | > 64 µg/mL | > 64 µg/mL | > 64 µg/mL | > 128 µg/mL | > 128 µg/mL | > 128 µg/mL | > 64 µg/mL |  |  |  |  | 
Cc1ccc(-c2n[nH]c(=S)n2/N=C/c2ccc(/C=C3\SC(=S)N(CC(=O)O)C3=O)cc2)cc1 | > 64 µg/mL | > 128 µg/mL | > 64 µg/mL | > 64 µg/mL | > 64 µg/mL | > 64 µg/mL | > 128 µg/mL | > 64 µg/mL | > 64 µg/mL | > 64 µg/mL | > 128 µg/mL | > 128 µg/mL | > 128 µg/mL | 16 µg/mL (≈ 32.3 µM) | > 128 µg/mL |  |  |  | 
O=C1NC(=S)S/C1=C\c1ccc(/C=N/n2c(-c3cccc(Cl)c3)n[nH]c2=S)cc1 | > 64 µg/mL | > 128 µg/mL | > 64 µg/mL | > 64 µg/mL | > 64 µg/mL | > 64 µg/mL | > 128 µg/mL | > 64 µg/mL | > 64 µg/mL | > 64 µg/mL | > 128 µg/mL | > 128 µg/mL | > 128 µg/mL | > 64 µg/mL |  |  |  |  | 
O=C1NC(=S)S/C1=C\c1ccc(/C=N/n2c(-c3ccc(Br)cc3)n[nH]c2=S)cc1 | > 64 µg/mL | > 128 µg/mL | > 64 µg/mL | > 64 µg/mL | > 64 µg/mL | > 64 µg/mL | > 128 µg/mL | > 64 µg/mL | > 64 µg/mL | > 64 µg/mL | > 128 µg/mL | 64 µg/mL (≈ 127 µM) | > 128 µg/mL | > 64 µg/mL |  | > 256 µg/mL |  |  | 
O=C(O)CN1C(=O)/C(=C/c2ccc(/C=N/n3c(-c4ccc(Cl)cc4)n[nH]c3=S)cc2)SC1=S | > 64 µg/mL | > 128 µg/mL | > 64 µg/mL | > 64 µg/mL | > 64 µg/mL | > 64 µg/mL | > 128 µg/mL | > 64 µg/mL | > 64 µg/mL | > 64 µg/mL | > 128 µg/mL | > 128 µg/mL | > 128 µg/mL | > 64 µg/mL |  |  |  |  | 
Cc1ccc(-c2n[nH]c(=S)n2/N=C/c2ccc(/C=C3\SC(=S)NC3=O)cc2)cc1 | > 64 µg/mL | > 128 µg/mL | > 64 µg/mL | > 64 µg/mL | > 64 µg/mL | > 64 µg/mL | > 128 µg/mL | > 64 µg/mL | > 64 µg/mL | > 64 µg/mL | > 128 µg/mL | > 128 µg/mL | > 128 µg/mL | > 64 µg/mL |  |  |  |  | 
O=C1NC(=S)S/C1=C\c1ccc(/C=N/n2c(-c3ccc(F)cc3)n[nH]c2=S)cc1 | > 64 µg/mL | > 128 µg/mL | > 64 µg/mL | > 64 µg/mL | > 64 µg/mL | > 64 µg/mL | > 128 µg/mL | > 64 µg/mL | > 64 µg/mL | > 64 µg/mL | > 128 µg/mL | > 128 µg/mL | > 128 µg/mL | > 64 µg/mL |  |  |  |  | 
O=C1NC(=S)S/C1=C\c1ccc(/C=N/n2c(-c3ccc(Cl)cc3)n[nH]c2=S)cc1 | > 64 µg/mL | > 128 µg/mL | > 64 µg/mL | > 64 µg/mL | > 64 µg/mL | > 64 µg/mL | > 128 µg/mL | > 64 µg/mL | > 64 µg/mL | > 64 µg/mL | > 128 µg/mL | > 128 µg/mL | > 128 µg/mL | > 64 µg/mL |  |  |  |  | 
O=C(O)CN1C(=O)/C(=C/c2ccc(/C=N/n3c(-c4ccc(Br)cc4)n[nH]c3=S)cc2)SC1=S | > 64 µg/mL | > 128 µg/mL | > 64 µg/mL | > 64 µg/mL | > 64 µg/mL | > 64 µg/mL | > 128 µg/mL | > 64 µg/mL | > 64 µg/mL | > 64 µg/mL | > 128 µg/mL | > 128 µg/mL | > 128 µg/mL | > 64 µg/mL |  |  |  |  | 
Cc1cccc(-c2n[nH]c(=S)n2/N=C/c2ccc(/C=C3\SC(=S)N(CC(=O)O)C3=O)cc2)c1 | > 64 µg/mL | > 128 µg/mL | > 64 µg/mL | > 64 µg/mL | 64 µg/mL (≈ 129 µM) | 64 µg/mL (≈ 129 µM) | > 128 µg/mL | > 64 µg/mL | 64 µg/mL (≈ 129 µM) | > 64 µg/mL | > 128 µg/mL | 32 µg/mL (≈ 64.6 µM) | > 128 µg/mL | 64 µg/mL (≈ 129 µM) | > 256 µg/mL | > 256 µg/mL | > 256 µg/mL | > 256 µg/mL | > 256 µg/mL
